Assay outcomes: PubChem BioAssay, several laboratories
Hits are enriched below; roughly 4.1% of the tested compounds scored in any of these assays.
SMARCA2 act: increases SMARCA2 function in MMTV reporter cells; MG213 cells, MMTV-luciferase reporter, dexamethasone, overnight; activation, % at 9.1 µM; 370,000 compounds, 1% hits; AID 652017; in the data active = activation above about 7.8%;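 note: 0% = vehicle wells and 100% = reference activator wells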
ATG4B inhibitor: ATG4B (human) cysteine protease inhibition; ATG4B cleavage of LC3-PLA2, NBD-HPC fluorescence, 1 h; inhibition, % at 8.33 µM; 340,000 compounds, 0.51% hits; Q9Y4P1; in the data active = inhibition above about 40%
Target sequence (Q9Y4P1 whole entry, looked up): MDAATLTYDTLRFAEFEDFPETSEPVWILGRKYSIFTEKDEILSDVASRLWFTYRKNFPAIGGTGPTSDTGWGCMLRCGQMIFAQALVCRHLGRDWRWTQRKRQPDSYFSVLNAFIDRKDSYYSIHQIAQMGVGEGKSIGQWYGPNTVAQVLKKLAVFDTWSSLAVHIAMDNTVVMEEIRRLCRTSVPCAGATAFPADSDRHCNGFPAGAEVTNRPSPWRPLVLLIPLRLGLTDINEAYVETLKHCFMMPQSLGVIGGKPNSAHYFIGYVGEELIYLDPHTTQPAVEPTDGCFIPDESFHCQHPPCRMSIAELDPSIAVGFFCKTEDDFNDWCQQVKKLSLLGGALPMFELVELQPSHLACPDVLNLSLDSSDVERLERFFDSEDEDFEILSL
MPTP block: blocks calcium-induced mitochondrial swelling. isolated mouse mitochondria, Ca2+ swelling absorbance, 30 min. 360,000 compounds, 1.4% hits. AID 602449. inhibition, % at 10 µM;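 active = inhibition of 50% or more, scaled per plate between neutral and stimulator controls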;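 note: 0% = DMSO wells given calcium and 100% = 1 mM EGTA wells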
MC4R barr agon: activates human MC4R beta-arrestin recruitment. 360,000 compounds, 0.98% hits. AID 540308. P32245. U2OS MC4R beta-arrestin complementation, luminescence; percent of melanotan II response, DMSO zero. activation, % at 8.9 µM;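 active = activation above a per-plate cutoff, the mean activation of sample wells on that plate plus 3 SD, cut at about 8% in these data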
Target sequence (P32245 whole entry, looked up): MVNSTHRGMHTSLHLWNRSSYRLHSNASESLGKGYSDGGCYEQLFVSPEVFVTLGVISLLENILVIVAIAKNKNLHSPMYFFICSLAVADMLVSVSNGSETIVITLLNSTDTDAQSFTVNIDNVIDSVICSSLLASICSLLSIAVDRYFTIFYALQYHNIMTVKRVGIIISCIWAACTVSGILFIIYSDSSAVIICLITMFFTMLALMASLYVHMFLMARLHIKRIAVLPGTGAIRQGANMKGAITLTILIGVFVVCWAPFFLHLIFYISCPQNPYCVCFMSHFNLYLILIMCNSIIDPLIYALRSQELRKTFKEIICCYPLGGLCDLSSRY
MC4R antag cAMP: blocks human MC4R cAMP signaling; inhibition, % at 6.5 µM; 360,000 compounds, 0.48% hits; P32245; MC4R-expressing cells, MTII-stimulated cAMP, LANCE TR-FRET;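 active = inhibition above its plate's cutoff, the mean of tested wells on that plate plus 3 SD, cut at about 29% in these data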;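 note: 0% = Melanotan II alone and 100% = Melanotan II plus saturating MCL0020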
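System: U2OS-MC4R stable cell line; Technique: Eu-cAMP/anti-cAMP TR-FRET, emission 671 nm; Repeats: single well per compound; Also added: Melanotan II; Dosing: one concentration, 6.5 µM nominal; Schedule: 30-min compound, 1-h challenge, 1-h detection, room temperature.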
MPTP counter: Rhodamine 123 counter-screen of mitochondrial pore hits; shares compounds with MPTP block; isolated mitochondria, membrane potential, Rhodamine 123 fluorescence; inhibition, % at 10 µM; 5,000 compounds, 78% hits; AID 624504; in the data active = inhibition above about 22%;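 note: 0% = DMSO vehicle and 100% = positive control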
MPTP abs DR: dose response confirmation of mitochondrial permeability transition pore inhibitors. shares compounds with MPTP block. IC50, µM. AID 651561. isolated mitochondria swelling, absorbance. 780 compounds, 58% hits; in the data active = IC50 below about 20 µM
MPTP cs DR: counter-screen for mitochondrial permeability transition pore inhibitors, dose response; shares compounds with MPTP block; isolated mitochondria counterscreen, fluorescence read-out; AID 651564; 780 compounds, 49% hits; IC50, µM; in the data active = IC50 below about 80 µM
The depositor's hits bear a star; i = inactive; . = not tested or not shown.

SMILES	SMARCA2 act	ATG4B inhibitor	MPTP block	MC4R barr agon	MC4R antag cAMP	MPTP counter	others
c1csc(CNc2nc(NCC3CCCCC3)c3sccc3n2)c1	-6.3	.	51.0*	-0.6	6.1	91.1*
CC1CCc2nc3sc4c(c3c(N)c2C1)CCCC4 (stereo unspecified)	5.4	8.2	88.5*	-0.7	-3.9	81.1*
O=C(Nc1ccc(F)c(F)c1)NC1CCCCC1	3.8	5.1	52.8*	-0.1	1.5	88.7*
CCCCCc1ccc(CC(=O)Nn2c(C)nc3ccccc3c2=O)cc1	-2.6	-7.8	72.1*	2.0	3.6	67.6*
COc1ccc(OC)c(C(=O)COC(=O)c2cc(C)oc2C)c1	-1.7	9.3	60.0*	1.1	1.4	-7.8	MPTP abs DR=10.2*;MPTP cs DR=>80
CCOc1ccccc1CNS(=O)(=O)c1ccc(-c2cnc(C3CC3)o2)cc1	-4.6	-7.2	50.8*	-3.6	-16.1	84.3*
C=c1[nH]cc(C(C)c2c(C)n(C)c3ccccc23)/c1=C/C (stereo unspecified)	4.6	.	.	.	.	.
COCCNc1nc2c(c(=O)n(C)c(=O)n2C)n1Cc1cccc(C(F)(F)F)c1	-1.7	-5.5	82.3*	-1.3	8.5	70.6*
COC(=O)[C@]12C[C@H](CC(=O)N3CCSCC3)C(=O)N(Cc3ccc4c(c3)OCO4)C1=C[C@H](COCc1ccccc1)O[C@@H]2C	-5.8	.	.	.	.	.
O=C1c2ccccc2C(=O)N1CCN1CCCCC1	0.4	0.9	-4.7	-1.5	2.5	.
CC(C)Cn1c(/C=N/Nc2nc3ccccc3[nH]2)nc2ccccc21	-3.4	23.6	99.7*	-3.8	5.6	74.0*
CCC(C)N(C(=O)COc1ccc(NC(C)=O)cc1)C1CCS(=O)(=O)C1 (stereo unspecified)	-0.8	-9.3	1.0	1.2	17.0	.
COc1ccc([C@H](C#Cc2ccccc2)CC(=O)O)cc1OC1CCCC1	-0.7	.	.	.	.	.
Cc1ccccc1CN1[C@@H](C)[C@H](c2ccccc2)Oc2cccc(N3CCCC3)c2S1(=O)=O	-4.8	.	.	.	.	.
COc1ccc2c(c1)CN1C(=O)N(Cc3ccc(F)cc3)S(=O)(=O)CC21 (stereo unspecified)	-2.0	.	.	.	.	.
C=CCOC(=O)N[C@H](c1ccc(-c2ccccc2)cc1)[C@H](C)/C=C/CC(=O)OC	-4.5	.	.	.	.	.
CC1(C)CC(=O)N(CC(=O)N2CCN(c3cccc(C(F)(F)F)c3)CC2)c2ccccc2S1(=O)=O	-7.0	.	.	.	.	.
O=C(NCc1nc(-c2ccc(C(F)(F)F)cc2)no1)Nc1cc(Cl)cc(Cl)c1	-2.6	-2.3	83.6*	4.3	-0.6	69.5*
COC(=O)[C@]12C[C@H](CC(=O)NCc3ccc(C)o3)C(=O)N(Cc3ccc4c(c3)OCO4)C1=C[C@H](C(C)(C)C)O[C@@H]2C	-5.3	.	.	.	.	.
COc1ccc(CC(=O)Nc2cccc(-c3csc(C)n3)c2)cc1	0.6	-0.7	104.2*	-0.1	2.2	4.2	MPTP abs DR=>100;MPTP cs DR=>80
Cc1cc(Cl)ccc1NC(=S)NCc1ccc(Cl)cc1	1.2	8.2	83.8*	2.0	2.8	99.5*
COc1ccc([C@H]2OC(=O)C[C@H]2C(=O)N2CCN(c3ccccc3Cl)CC2)cc1OC	1.6	.	.	.	.	.
NS(=O)(=O)c1cccc(NC(=O)Nc2ccc(Cl)cc2)c1	-0.2	12.2	89.0*	4.2	24.6	85.8*
Clc1cccc(/C(Cc2nc3ccccc3[nH]2)=N\Nc2ccccc2)c1	0.7	12.9	97.1*	-0.7	10.1	62.2*
CCc1ccc(O)c(CNCCNCc2cc(CC)ccc2O)c1	-0.6	-6.3	95.4*	2.7	9.1	3.6
SMILES	SMARCA2 act	ATG4B inhibitor	MPTP block	MC4R barr agon	MC4R antag cAMP	MPTP counter	others
O=[N+]([O-])c1ccc(O)c(/C=N/NC(=S)Nc2ccc(Cl)cc2Cl)c1	-2.8	-0.4	96.4*	-5.3	13.8	47.2*
CC(=NNc1cc(C)c2cc(C)ccc2n1)c1ccccn1	-4.4	.	.	.	.	.
C[C@@H]1ON(C)[C@H]2C[C@H]3c4cc(N5CCN(C)CC5)ccc4CCN3C[C@@H]12	3.2	.	.	.	.	.
CC(C)c1ccc(CNc2nc(NCC3CC3)nc3ccsc23)cc1	-0.4	.	80.3*	5.3	-1.4	99.2*
COc1ccc(/C=C/C(=O)NCc2cnn(C)c2C)cc1COc1ccc(Br)cc1	.	-4.1	-2.2	-1.8	18.4	.
CC(c1ccccc1)n1cc(C(=O)NCCCN2CCCC2)nn1 (stereo unspecified)	-0.8	.	.	.	.	.
CN(Cc1nccn1C)C(=O)c1cc(COc2ccc3ncccc3c2)on1	-1.8	5.6	69.5*	-3.1	3.5	18.6	MPTP abs DR=19*;MPTP cs DR=46*
CCN1/C(=C/c2sc(-c3ccccc3C)c[n+]2C)Sc2ccccc21	-11.8	3.0	95.0*	-4.2	-19.6	107.3*
Fc1ccc(/C=N/NC(=S)Nc2ccc(Cl)cc2Cl)cc1	-2.3	9.3	7.2	-1.0	-8.7	.
Nn1c(SCC(=O)Nc2nccs2)nnc1-c1cc(-c2ccc(F)cc2)n[nH]1	-2.4	.	.	.	.	.
CCCn1c(/C=N/Nc2nc3ccccc3[nH]2)nc2ccccc21	4.0	8.7	89.9*	-3.1	-7.0	80.8*
COc1ccccc1-c1nc(NC(C)=O)n[nH]1	0.4	-10.0	.	.	.	.
Cc1csc(-c2cc(C(=O)NCc3cc(C(F)(F)F)cc(C(F)(F)F)c3)n[nH]2)c1	0.0	.	71.9*	4.8	7.7	77.9*
COc1ccc(OCCSc2ncccn2)cc1	6.8	-0.2	-0.4	-1.1	-2.7	.
CCNC(=S)NNC(=O)c1cc(-c2ccccc2C)nc2ccccc12	.	20.4	-0.2	0.6	-2.8	.
CCCCSCCCNC(=O)Nc1ccc(CC)cc1	-3.7	14.0	85.9*	-1.6	9.9	83.4*
Cc1ccc(F)cc1-c1cc(C(=O)NCc2cc(C(F)(F)F)cc(C(F)(F)F)c2)[nH]n1	0.6	.	69.0*	7.2	5.2	101.0*
CC(C)C[C@@H]1COc2cc(Br)ccc2S(=O)(=O)N1Cc1cn(Cc2ccc(Br)cc2)nn1	0.3	.	.	.	.	.
CN(CC(=O)Nc1ccc(Cl)c(Cl)c1)C(=O)C12CC3CC(CC(C3)C1)C2	5.4	-12.4	64.2*	-1.4	4.3	82.5*
CCCCCCCCCCCCC/C=C/[C@@H](O)[C@@H](N)CO	-3.9	1.6	97.6*	4.0	15.9	-8.2
CC(C)(CO)NCc1ccccc1OCC(=O)Nc1ccccc1	2.5	-4.3	0.1	-0.2	-4.5	.
